Experimental data: ChEMBL document CHEMBL4477177, “Antituberculosis Activity of a Naturally Occurring Flavonoid, Isorhamnetin” (J Nat Prod, 2016)
Values after ≈ are worked out from the molar mass of the structure shown. Active and inactive are the calls of the source. The calls are words filed in the database; no cut-off is given here.

Experiments:
MRC5 [1] = test: Antiinflammatory activity against IFN-gamma-stimulated human MRC5 cells assessed as reduction of IL-6 mRNA level at 20 uM incubated for 3 hrs by RT-PCR analysis relative to control; format: functional; parameters: scale not given: the % may be the effect or the level left
In short: (§1)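 MRC-5 cells cultured in DMEM with 10% FBS at 37 °C, 5% CO2, then stimulated with or without 20 ng/mL IFN-γ in presence or absence of test agent for 3 h. Competitive RT-PCR; targets amplified 25 cycles (annealing 57 °C). Band densitometry expressed relative to β-actin mRNA. Mean ± SD.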

[2] = Toxicity in mouse at 0.01 to 0.5 mg/kg assessed as irritability; format: organism-based; settings: in vivo
[3] = tested on: Mycobacterium tuberculosis; test: Antitubercular activity against Mycobacterium tuberculosis H37Rv P887 at 158 uM incubated for 1 to 9 days by inverted microscopic analysis; format: functional
In short: (§2)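 Bacteria immobilised in 0.5% agarose within microfluidic channels of a 96-well chip. Compound (0–632 μM; rifampicin 0–19.4 μM) supplied in Middlebrook 7H9 with 10% OADC and allowed to diffuse in. Incubated at 37 °C; channel boundary imaged by inverted microscopy (40×) at 1, 3, 5, 7 and 9 days. MIC90 taken as lowest concentration giving 90% growth inhibition. Triplicate.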

[4] = Toxicity in mouse at 0.01 to 0.5 mg/kg assessed as twisting; format: organism-based; settings: in vivo
[5] = Toxicity in mouse at 0.01 to 0.5 mg/kg assessed as change in AST level; format: organism-based; settings: in vivo
In short: (§3)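 BALB/c mice, 3 per group, given 0.01, 0.1 or 0.5 mg/kg ip; LPS 10 mg/kg ip 1 h later. Sacrificed at 12 h. Serum AST, ALT and BUN measured on an automated clinical analyser. Mean ± SD.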

[6] = Toxicity in mouse at 0.01 to 0.5 mg/kg assessed as weight loss; format: organism-based; settings: in vivo
[7] = Cytotoxicity against human MRC5 cells assessed as cell survival rate at 316 uM after 24 hrs by MTT assay; format: cell-based; settings: read-out: Survival
In short: (§4)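 Cells treated for 24 h with test agent (0–400 μM) or rifampicin (0–16 μM), then MTT assay. Survival taken as A570 of treated cells over A570 of untreated cells, as a percentage. Average of triplicates from three independent experiments.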

[8] = tested on: Mycobacterium tuberculosis; test: Antitubercular activity against MDR Mycobacterium tuberculosis M22 incubated for 1 to 9 days by inverted microscopic analysis; format: functional; in short: as §2
[9] = target: Mitogen-activated protein kinase 3 (Homo sapiens) (UniProt P27361); test: Binding affinity to human ERK1 expressed in Escherichia coli BL21 by fluorescence quenching based spectrofluorometric analysis
In short: (§5)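 C-terminally His6-tagged ERK1 or p38 MAPK expressed in E. coli and purified. Protein at 10 μM in 50 mM sodium phosphate, 100 mM NaCl, pH 8.0, titrated with ligand to 1:10 protein:ligand. Excitation 290 nm, emission 290–500 nm. Binding constant K derived from fluorescence quenching.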

[10] = Cytotoxicity against human HaCaT cells assessed as cell survival rate at 316 uM after 24 hrs by MTT assay; format: cell-based; settings: read-out: Survival; in short: as §4
[11] = Cytotoxicity against human HaCaT cells assessed as cell survival rate at 158 uM after 24 hrs by MTT assay; format: cell-based; settings: read-out: Survival; in short: as §4
[12] = Cytotoxicity against mouse NIH/3T3 cells assessed as cell survival rate at 158 uM after 24 hrs by MTT assay; format: cell-based, NIH3T3; settings: read-out: Survival; in short: as §4
[13] = Toxicity in mouse at 0.01 to 0.5 mg/kg assessed as change in BUN level; format: organism-based; settings: in vivo; in short: as §3
[14] = target: Mitogen-activated protein kinase; ERK1/ERK2 (Homo sapiens) (UniProt P27361+P28482); test: Downregulation of ERK1/2 phosphorylation in IFN-gamma-induced human MRC5 cells at 20 uM pretreated for 1 hr followed by IFN-gamma stimulation for 3 hrs by Western blot analysis; format: cell-based
In short: (§6)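 MRC-5 cells pretreated with 20 μM agent for 1 h, then 20 ng/mL IFN-γ for 3 h. Cytoplasmic lysates prepared; 20 μg protein run on 10% SDS-PAGE and transferred to PVDF. Membranes blocked in 5% BSA/TBST and probed overnight at 4 °C with phospho-specific and total MAPK antibodies. β-Actin used as loading control.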

MRC5 [15] = test: Antiinflammatory activity against IFN-gamma-stimulated human MRC5 cells assessed as reduction of TNF-alpha production at 10 uM after 24 hrs by ELISA relative to control; format: functional; parameters: scale not given: the % may be the effect or the level left
In short: (§7)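 MRC-5 cells stimulated with IFN-γ and exposed to test agent for 24 h. TNF-α and IL-12 in culture media measured by sandwich ELISA: capture antibody coated overnight at 4 °C, blocking 1 h, sample 2 h at RT, detection antibody 1 h, TMB substrate, stopped with 1 N H2SO4, OD 450 nm. Mean ± SD of at least three independent experiments.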

[16] = Cytotoxicity against human MRC5 cells assessed as cell survival rate at 158 uM after 24 hrs by MTT assay; format: cell-based; settings: read-out: Survival; in short: as §4
MRC5 [17] = test: Antiinflammatory activity against IFN-gamma-stimulated human MRC5 cells assessed as reduction of TNF-alpha mRNA level at 20 uM incubated for 3 hrs by RT-PCR analysis relative to control; format: functional; parameters: scale not given: the % may be the effect or the level left; in short: as §1
Mus musculus [18] = test: Antiinflammatory activity against LPS-induced BALB/c mouse lung inflammation model assessed as lowering of IL-1beta level at 0.01 to 0.5 mg/kg, ip administered for 1 hr followed by LPS stimulation for 12 hrs relative to vehicle-treated control; format: functional, organism-based
In short: (§8)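 Female BALB/c mice, 6 weeks old, acclimatised 1 week; 6 groups of 3. Test agent (0.01, 0.1 or 0.5 mg/kg) given ip; 1 h later LPS 10 mg/kg ip in PBS. Sacrifice at 12 h. Whole lungs homogenised in NP-40 lysis buffer at 4 °C and centrifuged. Cytokines in supernatant measured by ELISA (OD 450 nm).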

MRC5 [19] = test: Antiinflammatory activity against IFN-gamma-stimulated human MRC5 cells assessed as reduction of IL-1beta mRNA level at 20 uM incubated for 3 hrs by RT-PCR analysis relative to control; format: functional; parameters: scale not given: the % may be the effect or the level left; in short: as §1
MRC5 [20] = test: Antiinflammatory activity against IFN-gamma-stimulated human MRC5 cells assessed as reduction of MMP-1 mRNA level at 20 uM incubated for 3 hrs by RT-PCR analysis relative to control; format: functional; parameters: scale not given: the % may be the effect or the level left; in short: as §1
Mus musculus [21] = test: Antiinflammatory activity against LPS-induced BALB/c mouse lung inflammation model assessed as lowering of IFN-gamma level at 0.01 to 0.5 mg/kg, ip administered for 1 hr followed by LPS stimulation for 12 hrs relative to vehicle-treated control; format: functional, organism-based; in short: as §8
[22] = tested on: Mycobacterium tuberculosis; test: Antitubercular activity against Mycobacterium tuberculosis H37Rv P887 incubated for 1 to 9 days by inverted microscopic analysis; format: functional; in short: as §2
Mus musculus [23] = test: Antiinflammatory activity against LPS-induced BALB/c mouse lung inflammation model assessed as lowering of IL-6 level at 0.01 to 0.5 mg/kg, ip administered for 1 hr followed by LPS stimulation for 12 hrs relative to vehicle-treated control; format: functional, organism-based; in short: as §8
Mus musculus [24] = test: Antiinflammatory activity against LPS-induced BALB/c mouse lung inflammation model assessed as lowering of IL-12 level at 0.01 to 0.5 mg/kg, ip administered for 1 hr followed by LPS stimulation for 12 hrs relative to vehicle-treated control; format: functional, organism-based; in short: as §8
[25] = tested on: Mycobacterium tuberculosis; test: Antitubercular activity against MDR Mycobacterium tuberculosis X23 incubated for 1 to 9 days by inverted microscopic analysis; format: functional
MRC5 [26] = test: Antiinflammatory activity against IFN-gamma-stimulated human MRC5 cells assessed as reduction of IL-12 mRNA level at 20 uM incubated for 3 hrs by RT-PCR analysis relative to control; format: functional; parameters: scale not given: the % may be the effect or the level left; in short: as §1
[27] = Cytotoxicity against mouse NIH/3T3 cells assessed as cell survival rate at 400 uM after 24 hrs by MTT assay; format: cell-based, NIH3T3; settings: read-out: Survival; in short: as §4
MRC5 [28] = test: Antiinflammatory activity against IFN-gamma-stimulated human MRC5 cells assessed as reduction of IL-12 production at 5 uM after 24 hrs by ELISA relative to control; format: functional; parameters: scale not given: the % may be the effect or the level left; in short: as §7
[29] = Toxicity in mouse at 0.01 to 0.5 mg/kg assessed as breathing; format: organism-based; settings: in vivo
[30] = Cytotoxicity against human HaCaT cells assessed as cell survival rate at 400 uM after 24 hrs by MTT assay; format: cell-based; settings: read-out: Survival; in short: as §4
[31] = tested on: Mycobacterium tuberculosis; test: Antitubercular activity against XDR Mycobacterium tuberculosis X24 incubated for 1 to 9 days by inverted microscopic analysis; format: functional; in short: as §2
[32] = Toxicity in mouse at 0.01 to 0.5 mg/kg assessed as change in ALT level; format: organism-based; settings: in vivo; in short: as §3
[33] = target: T1, MAP kinase p38 (Homo sapiens) (UniProt O15264+Q15759+Q16539+P53778); test: Binding affinity to human C-terminally His-tagged p38 expressed in Escherichia coli BL21 by fluorescence quenching based spectrofluorometric analysis; in short: as §5
[34] = target: Mitogen-activated protein kinase 8/9 (Homo sapiens) (UniProt P45983+P45984); test: Downregulation of JNK1/2 phosphorylation in IFN-gamma-induced human MRC5 cells at 20 uM pretreated for 1 hr followed by IFN-gamma stimulation for 3 hrs by Western blot analysis; format: cell-based; in short: as §6
[35] = Lipophilicity, logP of the compound; format: physicochemical; settings: octanol/water
MRC5 [36] = test: Antiinflammatory activity against IFN-gamma-stimulated human MRC5 cells assessed as reduction of TNF-alpha production at 5 uM after 24 hrs by ELISA relative to control; format: functional; parameters: scale not given: the % may be the effect or the level left; in short: as §7
MRC5 [37] = test: Antiinflammatory activity against IFN-gamma-stimulated human MRC5 cells assessed as reduction of IL-12 production at 10 uM after 24 hrs by ELISA relative to control; format: functional; parameters: scale not given: the % may be the effect or the level left; in short: as §7
[38] = Cytotoxicity against mouse NIH/3T3 cells assessed as cell survival rate at 316 uM after 24 hrs by MTT assay; format: cell-based, NIH3T3; settings: read-out: Survival; in short: as §4
[39] = tested on: Mycobacterium tuberculosis; test: Antitubercular activity against XDR Mycobacterium tuberculosis X59 incubated for 1 to 9 days by inverted microscopic analysis; format: functional; in short: as §2
[40] = target: T1, MAP kinase p38 (Homo sapiens); test: Downregulation of p38 phosphorylation in IFN-gamma-induced human MRC5 cells at 20 uM pretreated for 1 hr followed by IFN-gamma stimulation for 3 hrs by Western blot analysis; format: cell-based; in short: as §6
[41] = Toxicity in mouse at 0.01 to 0.5 mg/kg assessed as death; format: organism-based; settings: in vivo
[42] = tested on: Mycobacterium tuberculosis; test: Antitubercular activity against Mycobacterium tuberculosis H37Rv ATCC 27294 incubated for 7 days by resazurin assay; format: functional; settings: H37Rv ATCC 27294, 168 h

Mitogen-activated protein kinase 8/9 (Homo sapiens), sequence (P45983 whole entry, looked up): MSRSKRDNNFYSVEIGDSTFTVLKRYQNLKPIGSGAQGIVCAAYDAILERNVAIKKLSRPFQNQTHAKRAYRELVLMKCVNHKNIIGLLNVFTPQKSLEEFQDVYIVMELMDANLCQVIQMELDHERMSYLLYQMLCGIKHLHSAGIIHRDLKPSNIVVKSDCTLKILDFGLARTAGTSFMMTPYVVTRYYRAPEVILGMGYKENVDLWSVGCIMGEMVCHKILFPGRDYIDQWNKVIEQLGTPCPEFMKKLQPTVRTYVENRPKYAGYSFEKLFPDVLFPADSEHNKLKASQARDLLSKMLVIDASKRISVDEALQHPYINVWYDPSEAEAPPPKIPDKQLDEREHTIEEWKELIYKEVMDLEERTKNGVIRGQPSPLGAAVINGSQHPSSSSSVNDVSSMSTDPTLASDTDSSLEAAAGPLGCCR
Mitogen-activated protein kinase 8/9 (Homo sapiens), sequence (P45984 whole entry, looked up): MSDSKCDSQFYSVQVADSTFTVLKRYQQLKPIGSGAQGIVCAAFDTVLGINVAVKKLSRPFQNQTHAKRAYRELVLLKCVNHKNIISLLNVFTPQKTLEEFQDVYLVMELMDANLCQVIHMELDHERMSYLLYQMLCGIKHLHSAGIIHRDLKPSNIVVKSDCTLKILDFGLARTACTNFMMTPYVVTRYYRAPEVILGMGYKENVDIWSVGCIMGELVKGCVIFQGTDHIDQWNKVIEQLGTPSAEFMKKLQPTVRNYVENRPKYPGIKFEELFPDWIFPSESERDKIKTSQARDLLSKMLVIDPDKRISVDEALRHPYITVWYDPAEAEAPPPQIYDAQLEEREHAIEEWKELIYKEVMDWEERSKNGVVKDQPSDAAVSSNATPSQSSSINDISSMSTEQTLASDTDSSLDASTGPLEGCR
Mitogen-activated protein kinase; ERK1/ERK2 (Homo sapiens), sequence (P27361 whole entry, looked up): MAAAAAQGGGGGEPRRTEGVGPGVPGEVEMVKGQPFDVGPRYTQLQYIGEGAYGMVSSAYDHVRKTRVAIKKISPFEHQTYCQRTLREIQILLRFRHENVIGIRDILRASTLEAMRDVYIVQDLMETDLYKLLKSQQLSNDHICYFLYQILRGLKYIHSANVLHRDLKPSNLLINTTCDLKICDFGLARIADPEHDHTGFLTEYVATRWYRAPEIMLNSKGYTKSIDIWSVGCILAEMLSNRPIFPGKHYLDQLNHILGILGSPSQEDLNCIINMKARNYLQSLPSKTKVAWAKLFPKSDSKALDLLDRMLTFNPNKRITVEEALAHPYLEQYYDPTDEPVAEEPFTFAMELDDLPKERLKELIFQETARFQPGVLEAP
Mitogen-activated protein kinase; ERK1/ERK2 (Homo sapiens), sequence (P28482 whole entry, looked up): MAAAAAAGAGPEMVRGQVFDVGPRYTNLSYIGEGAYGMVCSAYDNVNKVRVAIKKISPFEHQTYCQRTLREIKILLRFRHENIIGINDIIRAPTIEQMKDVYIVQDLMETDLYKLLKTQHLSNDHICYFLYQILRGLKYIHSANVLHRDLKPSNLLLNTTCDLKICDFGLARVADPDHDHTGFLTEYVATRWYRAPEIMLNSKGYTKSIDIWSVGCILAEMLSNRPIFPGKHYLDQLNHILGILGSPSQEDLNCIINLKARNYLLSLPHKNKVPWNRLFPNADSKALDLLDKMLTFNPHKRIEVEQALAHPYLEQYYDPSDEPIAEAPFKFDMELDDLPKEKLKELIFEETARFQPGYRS
Mitogen-activated protein kinase 3 (Homo sapiens), sequence (P27361 whole entry): as the sequence (P27361 whole entry, looked up) above

COc1cc(-c2oc3cc(O)cc(O)c3c(=O)c2O)ccc1O [ISORHAMNETIN]
Activity (MRC5 [1]): 69%
Activity [2]: Non-Toxic
inhibition at 158 µM [3]: 90%
Activity [4]: Non-Toxic
Activity [5]: Non-Toxic
Activity [6]: Non-Toxic
viability at 24 h, 316 µM [7]: 47%
MIC90 [8]: 316 µM (≈ 99.9 µg/mL)
K [9]: 4.46 ×10⁶ /M
viability at 24 h, 316 µM [10]: 71%
viability at 24 h, 158 µM [11]: 90%
viability at 24 h, 158 µM [12]: 78%
Activity [13]: Non-Toxic
Activity [14]: Active
Activity (MRC5 [15]): 43.75%
viability at 24 h, 158 µM [16]: 54%
Activity (MRC5 [17]): 56%
Activity (Mus musculus [18]): Active
Activity (MRC5 [19]): 39%
Activity (MRC5 [20]): 41%
Activity (Mus musculus [21]): Active
MIC90 [22]: 158 µM (≈ 50 µg/mL)
Activity (Mus musculus [23]): Active
Activity (Mus musculus [24]): Active
MIC90 [25]: 316 µM (≈ 99.9 µg/mL)
Activity (MRC5 [26]): 76%
viability at 24 h, 400 µM [27]: 58%
Activity (MRC5 [28]): 45%
Activity [29]: Non-Toxic
viability at 24 h, 400 µM [30]: 66%
MIC90 [31]: 316 µM (≈ 99.9 µg/mL)
Activity [32]: Non-Toxic
K [33]: 7.6 ×10⁶ /M
Activity [34]: inactive
logP [35]: 1.86
Activity (MRC5 [36]): 37.5%
Activity (MRC5 [37]): 50%
viability at 24 h, 316 µM [38]: 63%
MIC90 [39]: 316 µM (≈ 99.9 µg/mL)
Activity [40]: Active
Activity [41]: Non-Toxic

O=c1cc(-c2ccc(O)c(O)c2)oc2cc(O)cc(O)c12 [LUTEOLIN]
MIC [42]: 827 µM (≈ 237 µg/mL)
